Data from ChEMBL document CHEMBL1155964, “Discovery of diarylpyridine derivatives as novel non-nucleoside HIV-1 reverse transcriptase inhibitors” (Bioorg Med Chem Lett, 2009).

How the values were obtained:
MT2 = experiment: Cytotoxicity against human MT2 cells after 4 days by XTT assay; assay type: cell-based; details: mt2, 96 h
[1] = Selectivity index, ratio of CC50 for human MT2 cells to EC50 for HIV1 3B; assay type: toxicity, cell-based; details: read-out: Ratio CC50/EC50
How it was run: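 HIV-1 IIIB replication in MT-2 cells, measured by p24 ELISA to give the EC50. Cytotoxicity in uninfected MT-2 cells measured by XTT to give the CC50. Each run in triplicate and reported as means ± SD. SI = CC50/EC50.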

[2] = tested on: Human immunodeficiency virus 1; experiment: Antiviral activity against HIV1 3B infected in human MT2 cells assessed as inhibition of viral replication by p24 antigen assay; assay type: functional, organism-based; details: Human immunodeficiency virus 1, 3B
How it was run: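 HIV-1 IIIB replication in MT-2 cells, read as p24 production by ELISA. […] Tested in triplicate; means ± SD.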

[3] = tested on: Human immunodeficiency virus 1; experiment: Antiviral activity against HIV1 RTMDR1 infected in human TZM-bl cells assessed as inhibition of viral replication; assay type: functional, organism-based; details: Human immunodeficiency virus 1, RTMDR1, TZM-bl
How it was run: (§1)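 Tested in triplicate and reported as means ± SD. The RTMDR1 strain carries the RT mutations 74V, 41L, 106A and 215Y.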

[4] = tested on: Human immunodeficiency virus 1; experiment: Antiviral activity against HIV1 NL4-3 infected in human TZM-bl cells assessed as inhibition of viral replication; assay type: functional, organism-based; details: Human immunodeficiency virus 1, NL4-3, TZM-bl; how it was run: as §1
[5] = Selectivity index, ratio of CC50 for human TZM-bl cells to EC50 for HIV1 RTMDR1; assay type: toxicity, cell-based; details: read-out: Ratio CC50/EC50
[6] = Selectivity index, ratio of CC50 for human TZM-bl cells to EC50 for HIV1 NL4-3; assay type: toxicity, cell-based; details: read-out: Ratio CC50/EC50
[7] = Cytotoxicity against human TZM-bl cells; assay type: cell-based
[8] = Selectivity index, ratio of CC50 for human MT4 cells to EC50 for HIV1 3B
[9] = tested on: Human immunodeficiency virus 1; experiment: Antiviral activity against HIV1 3B infected in human MT4 cells assessed as inhibition of viral replication; assay type: functional, organism-based; details: Human immunodeficiency virus 1, 3B

For Cc1cccc(C)c1Oc1ccc([N+](=O)[O-])c(Nc2ccc(C#N)cc2)n1, which CC50 (MT2) is on record?
Its CC50 is 110000 nM.

What about the selectivity ratio [1] of the same compound?
Its selectivity ratio is 107.

What about the EC50 [2] of the same compound?
Its EC50 is 1030 nM.

What about the EC50 [3] of the same compound?
Its EC50 is 128 nM.

And the EC50 [4]?
Its EC50 is 234 nM.

What about the selectivity ratio [5] of the same compound?
The selectivity ratio was greater than 433.

And the selectivity ratio [6]?
Its selectivity ratio is greater than 238.

And the CC50 [7]?
Its CC50 is greater than 55600 nM.

Which results are given for C#Cc1cc(C)c(Oc2ccc([N+](=O)[O-])c(Nc3ccc(C#N)cc3)n2)c(C)c1?
CC50 (MT2): 174000 nM; selectivity ratio [1]: 256; EC50 [2]: 677 nM; EC50 [3]: 215 nM; EC50 [4]: 111 nM; selectivity ratio [5]: > 242; selectivity ratio [6]: > 469; CC50 [7]: > 52100 nM

Which CC50 (MT2) does the source give for Cc1cccc(C)c1Oc1ccc(N)c(Nc2ccc(C#N)cc2)n1 here?
The CC50 was 29900 nM.

And the selectivity ratio [1]?
The selectivity ratio was 52.

What about the EC50 [2] of the same compound?
The EC50 was 576 nM.

What about the EC50 [3] of the same compound?
Its EC50 is 3.78 nM.

What about the EC50 [4] of the same compound?
Its EC50 is 4.02 nM.

What about the selectivity ratio [5] of the same compound?
The selectivity ratio was 2150.

What about the selectivity ratio [6] of the same compound?
The selectivity ratio was 2020.

And the CC50 [7]?
Its CC50 is 8140 nM.

For Cc1cc(C#CC(C)(C)O)cc(C)c1Oc1ccc(N)c(Nc2ccc(C#N)cc2)n1, which CC50 (MT2) is on record?
Its CC50 is 3540 nM.

What about the selectivity ratio [1] of the same compound?
Its selectivity ratio is 2.

What about the EC50 [2] of the same compound?
Its EC50 is 1580 nM.

What about the EC50 [3] of the same compound?
The EC50 was 531 nM.

And the EC50 [4]?
The EC50 was 241 nM.

What about the selectivity ratio [5] of the same compound?
Its selectivity ratio is 16.

What about the selectivity ratio [6] of the same compound?
Its selectivity ratio is 36.

And the CC50 [7]?
The CC50 was 8730 nM.

With Cc1cc(C)c(Oc2ccc(N)c(Nc3ccc(C#N)cc3)n2)c(C)c1 as the compound, how does the CC50 (MT2) read?
Its CC50 is 10600 nM.

And the selectivity ratio [1]?
Its selectivity ratio is 182.

And the EC50 [2]?
The EC50 was 58 nM.

What about the EC50 [3] of the same compound?
Its EC50 is 1.2 nM.

And the EC50 [4]?
Its EC50 is 1.67 nM.

And the selectivity ratio [5]?
The selectivity ratio was 15500.

And the selectivity ratio [6]?
The selectivity ratio was 11200.

And the CC50 [7]?
The CC50 was 18600 nM.

With Cc1cc(C)c(Oc2ccc([N+](=O)[O-])c(Nc3ccc(C#N)cc3)n2)c(C)c1 as the compound, how does the CC50 (MT2) read?
The CC50 was 503000 nM.

And the selectivity ratio [1]?
The selectivity ratio was 4260.

And the EC50 [2]?
The EC50 was 118 nM.

What about the EC50 [3] of the same compound?
Its EC50 is 55.2 nM.

What about the EC50 [4] of the same compound?
Its EC50 is 22.9 nM.

What about the selectivity ratio [5] of the same compound?
The selectivity ratio was greater than 969.

What about the selectivity ratio [6] of the same compound?
Its selectivity ratio is greater than 2340.

What about the CC50 [7] of the same compound?
The CC50 was greater than 53500 nM.

Which CC50 (MT2) does the source give for Cc1cc(C#CC(C)(C)O)cc(C)c1Oc1ccc([N+](=O)[O-])c(Nc2ccc(C#N)cc2)n1 here?
The CC50 was 8910 nM.

And the selectivity ratio [1]?
The selectivity ratio was less than 1.

What about the EC50 [2] of the same compound?
The EC50 was 23300 nM.

And the EC50 [3]?
The EC50 was 25500 nM.

And the EC50 [4]?
Its EC50 is 41300 nM.

And the selectivity ratio [5]?
Its selectivity ratio is greater than 1.78.

What about the selectivity ratio [6] of the same compound?
The selectivity ratio was greater than 1.09.

And the CC50 [7]?
Its CC50 is greater than 45200 nM.

Which results are given for C#Cc1cc(C)c(Oc2ccc(N)c(Nc3ccc(C#N)cc3)n2)c(C)c1?
CC50 (MT2): 8250 nM; selectivity ratio [1]: 20; EC50 [2]: 424 nM; EC50 [3]: 9.03 nM; EC50 [4]: 6.7 nM; selectivity ratio [5]: 1100; selectivity ratio [6]: 1480; CC50 [7]: 9940 nM

Which CC50 (MT2) does the source give for Cc1cc(I)cc(C)c1Oc1ccc(N)c(Nc2ccc(C#N)cc2)n1 here?
Its CC50 is 23500 nM.

What about the selectivity ratio [1] of the same compound?
Its selectivity ratio is 297.

What about the EC50 [2] of the same compound?
Its EC50 is 79 nM.

What about the EC50 [3] of the same compound?
Its EC50 is 5.13 nM.

What about the EC50 [4] of the same compound?
Its EC50 is 7.6 nM.

What about the selectivity ratio [5] of the same compound?
The selectivity ratio was 3260.

And the selectivity ratio [6]?
The selectivity ratio was 2200.

And the CC50 [7]?
The CC50 was 16700 nM.

With Cc1cc(C#N)cc(C)c1Oc1ccc(N)c(Nc2ccc(C#N)cc2)n1 as the compound, how does the CC50 (MT2) read?
The CC50 was 31800 nM.

What about the selectivity ratio [1] of the same compound?
The selectivity ratio was 22700.

What about the EC50 [2] of the same compound?
Its EC50 is 1.4 nM.

And the EC50 [3]?
The EC50 was 0.96 nM.

And the EC50 [4]?
The EC50 was 0.68 nM.

What about the selectivity ratio [5] of the same compound?
The selectivity ratio was 9350.

What about the selectivity ratio [6] of the same compound?
Its selectivity ratio is 13200.

And the CC50 [7]?
Its CC50 is 8980 nM.

With Cc1cc(I)cc(C)c1Oc1ccc([N+](=O)[O-])c(Nc2ccc(C#N)cc2)n1 as the compound, how does the CC50 (MT2) read?
The CC50 was 148000 nM.

What about the selectivity ratio [1] of the same compound?
Its selectivity ratio is 61.

And the EC50 [2]?
Its EC50 is 2430 nM.

And the EC50 [3]?
The EC50 was 94.3 nM.

And the EC50 [4]?
The EC50 was 61 nM.

What about the selectivity ratio [5] of the same compound?
The selectivity ratio was greater than 436.

What about the selectivity ratio [6] of the same compound?
The selectivity ratio was greater than 675.

What about the CC50 [7] of the same compound?
The CC50 was greater than 41200 nM.

For Cc1cc(C#N)cc(C)c1Oc1ccc([N+](=O)[O-])c(Nc2ccc(C#N)cc2)n1, which CC50 (MT2) is on record?
Its CC50 is 50100 nM.

What about the selectivity ratio [1] of the same compound?
The selectivity ratio was 371.

What about the EC50 [2] of the same compound?
The EC50 was 135 nM.

And the EC50 [3]?
The EC50 was 21.1 nM.

And the EC50 [4]?
The EC50 was 22.1 nM.

And the selectivity ratio [5]?
The selectivity ratio was greater than 2460.

And the selectivity ratio [6]?
The selectivity ratio was greater than 2350.

And the CC50 [7]?
Its CC50 is greater than 52000 nM.

For Cc1cc(CO)cc(C)c1Oc1ccc(N)c(Nc2ccc(C#N)cc2)n1, which CC50 (MT2) is on record?
Its CC50 is 2190 nM.

And the selectivity ratio [1]?
The selectivity ratio was 391.

What about the EC50 [2] of the same compound?
Its EC50 is 6 nM.

What about the EC50 [3] of the same compound?
The EC50 was 25.1 nM.

And the EC50 [4]?
Its EC50 is 10.9 nM.

And the selectivity ratio [5]?
The selectivity ratio was 372.

And the selectivity ratio [6]?
The selectivity ratio was 857.

And the CC50 [7]?
Its CC50 is 9340 nM.

Which CC50 (MT2) does the source give for Cc1cc(CO)cc(C)c1Oc1ccc([N+](=O)[O-])c(Nc2ccc(C#N)cc2)n1 here?
Its CC50 is 116000 nM.

What about the selectivity ratio [1] of the same compound?
Its selectivity ratio is 603.

What about the EC50 [2] of the same compound?
The EC50 was 192 nM.

What about the EC50 [3] of the same compound?
Its EC50 is 877 nM.

And the EC50 [4]?
Its EC50 is 477 nM.

And the selectivity ratio [5]?
The selectivity ratio was greater than 58.

What about the selectivity ratio [6] of the same compound?
The selectivity ratio was greater than 108.

What about the CC50 [7] of the same compound?
Its CC50 is greater than 51300 nM.

For Cc1cc(C)c(Nc2ccnc(Nc3ccc(C#N)cc3)n2)c(C)c1 [DAPIVIRINE], which EC50 [3] is on record?
Its EC50 is 0.298 nM.

What about the EC50 [4] of the same compound?
The EC50 was 0.62 nM.

And the selectivity ratio [5]?
Its selectivity ratio is greater than 1020.

What about the selectivity ratio [6] of the same compound?
Its selectivity ratio is greater than 490.

And the CC50 [7]?
Its CC50 is greater than 304 nM.

Which results are given for Cc1cc(C#N)cc(C)c1Oc1nc(Nc2ccc(C#N)cc2)nc(N)c1Br [ETRAVIRINE]?
selectivity ratio [8]: 63100; EC50 [9]: 1.58 nM
